For test [1], the target named is Pol β binary complex (Pol β/sngDNA) (Rattus norvegicus, UniProt P06766). Format: binding. The conditions noted are these: for ΔH of binding (ITC) / ΔS of binding (ITC): binding to Pol β binary complex, 23 °C. The method, boiled down: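 Binary complex formed with 20-mer single-nucleotide-gapped duplex DNA (DNA:protein ~1.5:1). Ligands were nonhydrolyzable α,β-imido dNTP analogues, titrated in matched buffer (50 mM HEPES, 100 mM NaCl, 5 mM MgCl₂, 2 mM DTT, pH 7.4) at 1000 rpm with 250 s between injections. Matching analogue: 0.2 mM into 0.013 mM complex. Mismatching analogue: 6 mM into 0.106 mM complex.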

The target in test [2] is binary Pol β complex (Pol β/sngDNA) (Homo sapiens, UniProt P06746). The experiment in a line: NMR lineshape analysis. Format: binding, rat. The method, boiled down:
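It was titrated with Mg²⁺-containing nonhydrolyzable matching (0–2:1) or mismatching (0.15–4.6:1) dNTP analogue, followed by ¹H–¹⁵N TROSY/HSQC. Resonances resolved in both dimensions throughout were fitted to a two-state model for koff and KD.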

For the compound `Nc1ncnc2c1ncn2[C@H]1C[C@H](O)[C@@H](COP(=O)(O)NP(=O)(O)OP(=O)(O)O)O1` [dApNHpp, 2′-deoxyadenosine-5′[(α,β)-imido]triphosphate], in test [1] (based upon ITC data), the “fold weaker binding than the matching nucleotide” value is “approximately 300 fold”. In test [1], the “ΔH of binding (ITC)” value was 8.84 ± 2.2 kcal/mol and the “ΔS of binding (ITC)” value turned out to be 195 ± 32 J/mol−K. The “fold greater koff than that measured for the matching nucleotide” value in test [2] (NMR line shape data) is listed as “approximately 50 fold”. Besides, in test [2] (in the presence of 3.0 mM dApNHpp, estimated), the “kex of nucleotide binding/dissociation within the binding cavity” value is around 7000 s⁻¹.
Regarding `Nc1ccn([C@H]2C[C@H](O)[C@@H](COP(=O)(O)NP(=O)(O)OP(=O)(O)O)O2)c(=O)n1` [dCpNHpp, 2′-Deoxycytidine-5′-[(α,β)-imido]triphosphate], in test [1], the “ΔH of binding (ITC)” value came out at 22.2 ± 0.24 kcal/mol and the “ΔS of binding (ITC)” value was 432 ± 5 J/mol−K. Besides, in test [2] (two-state model, global fit of nine residues, 23 °C), the “koff (NMR lineshape analysis)” value was 5.1 s⁻¹.
